Hits are enriched below; roughly 1% of the tested compounds scored in any of these assays.
p-CIP stab down: lowers stability of the mouse p/CIP coactivator protein. F442A p/CIP-EGFP cells, EGFP fluorescence, 16 h. decrease of EGFP signal, % at 10 µM. actives 0.01% (n = 290,000). AID 1984;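 active = EGFP signal decrease of at least 30% at 10 µM or well 3 SD below plate mean, unless failing retest; inactive = the rest, including hits failing retest or dose response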
Arrestin-AP2 inh: blocks beta-arrestin peptide binding to AP2 adaptin; FITC-arrestin peptide / GST-AP2 beads, flow cytometry; AP2 beta2 appendage carries R879A mutation; inhibition, % at 10 µM; actives 0.31% (n = 340,000);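 active = inhibition above a set limit, near 3 SD of compounds lacking own fluorescence, cut at about 54% in these data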
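test system = AP2 appendage R879A on GSH beads | buffer or medium = PBS plus Tween 20 (0.05%) and BSA (0.1%) | incubation = 12 min plus 1 h, RT | detection = bead flow cytometry, FITC channel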
CTSL1 counter: blocks F. hepatica cathepsin L1 in PFM18AAP counter-screen. recombinant F. hepatica cathepsin L1, Z-Leu-Arg-MCA fluorescence. inhibition, % at 5.96 µM. actives 0.49% (n = 300,000). AID 1906;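 active = inhibition above the mean of all tested compounds plus 3 SD, set per screening campaign, cut at about 17% in these data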
Hep lipid drop: modulators of hepatic lipid droplet formation; actives 0.4% (n = 240,000); inhibition, % at 6.5 µM; AML12 mouse hepatocytes, oleate lipid droplets, BODIPY imaging;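 active = lipid droplet intensity inhibited by at least 50%, with more than 500 cells counted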
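Assay system: AML12 hepatocytes (mouse) / Also added: 100 µM oleic acid challenge / Times: overnight treatment with compound plus oleate / Detection: high-content imaging of BODIPY-stained droplets and DAPI nuclei / Evaluation: % inhibition of lipid droplet signal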
Lipid drop inh: hepatic lipid droplet formation inhibition, confirmed | shares compounds with Hep lipid drop | AML12 mouse hepatocytes, BODIPY lipid droplet imaging; droplets induced with 100 µM oleic acid | inhibition, % at 5.2 µM | actives 65% (n = 870) | AID 463183;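 active = inhibition of lipid droplet metric at least 50%, with more than 300 cells in each of four replicates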
AML12 cytotox: toxic to AML12 mouse hepatocytes in counter-screen. actives 3% (n = 870). shares compounds with Hep lipid drop. AID 463200. DAPI nuclear morphology cytotoxicity imaging; stronger effect = higher value; cells fed 100 µM oleate overnight. z-score at 5 µM; in the data active = z-score above about 6.3;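 also: compound exposure lasted overnight at 37 °C before fixation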
AML12 tox ATP: AML12 hepatocyte cytotoxicity, confirmed; shares compounds with Hep lipid drop; cytotoxicity, % at 50 µM; 530 tested, under 10 active; AML12 mouse hepatocyte viability, ATP luminescence; cells loaded with 100 µM oleic acid;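 active = cytotoxicity above 50% in each of four replicates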;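 also: compound exposure lasted overnight at 37 °C before the ATP read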
Numbers stand for hits; . = inactive; / = no result shown; ! = not confirmed by another sample.

SMILES | p-CIP stab down | Arrestin-AP2 inh | CTSL1 counter | Hep lipid drop | Lipid drop inh | AML12 cytotox | AML12 tox ATP
CCN(CCn1cccn1)C(=O)c1cc(COc2cccc3cccnc23)on1 | . | . | . | . | / | / | /
CC(NC(=O)[C@@H](C)NC(=O)[C@@H]1Cc2ccccc2CN1C(=O)OC(C)(C)C)c1ccccc1 (stereo partly drawn) | . | . | . | 68 | 76 | . | .
COc1ccccc1NS(=O)(=O)c1ccc(N/N=C/c2c(C)nn(-c3ccccc3)c2N2CCCC2)c([N+](=O)[O-])c1 | . | . | . | 100 | 114 | . | .
CSc1ccc(CN(C)C(=O)c2cc(=O)c3ccccc3o2)cc1 | . | . | . | . | / | / | /
Cc1oc2c(cc(NS(=O)(=O)c3cccs3)c3ccccc32)c1C(=O)OC(C)C | . | . | . | 68 | 89 | . | .
Cc1ccc(N2C(=O)c3ccccc3NC2(C(=O)O)c2ccccc2)cc1Cl (stereo not drawn) | . | . | . | 50 | . | . | .
O=C1c2ccccc2C(=O)c2c(NCc3cccnc3)cccc21 | . | . | . | / | / | / | /
COc1ccc(N/C=C2/Sc3ccccc3NC2=O)cc1 | . | . | . | . | / | / | /
Oc1c(/C=C/C=C/C=Nc2ccccc2)sc(=S)n1Cc1ccccc1 | . | . | . | 74 | 76 | . | .
CCOC(=O)CNC(=O)c1ccc(Br)s1 | . | . | . | . | / | / | /
COC(=O)c1ccc(COc2ccc(/C=C(\C#N)c3nc4ccccc4[nH]3)cc2OC)o1 | . | . | . | / | / | / | /
CCc1ccccc1NC(=O)C1=CC(c2cccs2)=NS(=O)(=O)N1C | . | . | . | 72 | 105 | . | .
COc1ccc2c(c1)c(CC(=O)Nc1ccc(C)cc1)c(C)n2C(=O)c1ccc(Cl)cc1 | . | . | . | 80 | 106 | . | .
COc1cc2c3nnc(-c4ccc(F)cc4)c-3cn(Cc3ccc(C)cc3)c2cc1OC | . | . | . | . | / | / | /
O=C(Nc1nc(-c2ccccc2)cs1)C1CCCCN1S(=O)(=O)c1ccc(Cl)cc1 (stereo not drawn) | . | . | . | 62 | 91 | . | .
COc1cccc(CNC(=O)CCCc2c[nH]c3ccccc23)c1 | . | . | . | 63.7 | 69.3 | . | .
Cc1cc(NC(=O)c2cc(-c3ccccc3C)nc3ccccc23)no1 | . | . | . | / | / | / | /
COc1ccc(CCNC(=O)C2CC3Cn4c(nc5cc6ccccc6cc54)C3N2C)cc1 (stereo not drawn) | . | . | . | 51.3 | . | . | /
CCC1=C(OC(=O)N(CC)CC)N2C(=O)OC(=NCCc3c[nH]c4ccccc34)[C@]2(Cc2ccccc2)[C@H]2C1=CC[C@H]1C(=O)N(c3ccccc3)C(=O)[C@H]12 | . | . | . | . | / | / | /
O=S(=O)(c1ccc(S(=O)(=O)N2CCCC2)cc1)N1CCCCC1 | . | / | . | . | / | / | /
COCCCn1c(SCC(=O)Nc2ccc(NC(=O)c3ccco3)c(OC)c2)nc2ccccc2c1=O | . | . | . | 104 | 104 | . | .
CCc1ccccc1NC(=O)COc1ccc(C(=S)N2CCCC2)cc1 | . | . | . | 55 | . | . | /
CCn1cc(C(=O)N(C)c2ccc(OC)cc2)c2cc(OC)c(OC)cc2c1=O | . | . | . | 68 | . | . | /
CC(C)(C)C(=O)Nc1nc2c(s1)COc1ccccc1-2 | . | . | . | 55 | 106 | . | .
Cc1ccc(C(=O)OCC(=O)NC2CC2)s1 | / | . | / | / | / | / | /
SMILES | p-CIP stab down | Arrestin-AP2 inh | CTSL1 counter | Hep lipid drop | Lipid drop inh | AML12 cytotox | AML12 tox ATP
CC(C)CCNC(=O)COc1ccc2c(c1)C(=O)CC(C)(C)O2 | . | . | . | . | / | / | /
O=C(O)C1C2C=CC(C2)C1C(=O)OCC1CCCO1 (stereo not drawn) | . | . | . | / | / | / | /
CC(=O)N(CCC(c1ccco1)C(C)C)Cc1ccc(Cl)cc1 (stereo not drawn) | . | . | . | . | / | / | /
Nc1cc(=O)[nH]c(SCC(=O)Nc2cccc([N+](=O)[O-])c2)n1 | . | . | . | . | / | / | /
CCn1c(=O)n(CC)c2cc(N)ccc21 | . | . | . | 54 | . | . | /
O=C(CCNC(=O)C1CCN(S(=O)(=O)c2ccccc2)CC1)NCc1ccc(Cl)cc1Cl | . | . | . | 56 | 75 | . | .
CC(C)n1cc(CN2CCC(n3nccc3NC(=O)Cc3ccccc3)CC2)cn1 | . | . | . | . | / | / | /
COC(=O)c1ccc(NC(=O)Nc2ccc(F)cc2F)cc1 | . | . | . | . | / | / | /
Cc1cc(C)nc(Nc2nc3ccccc3[nH]2)n1 | . | . | . | 58 | . | . | /
CCOc1cc(/C=C(\C#N)C(=O)Nc2ccccc2C(=O)O)ccc1OC(=O)c1ccc(C)cc1 | . | . | . | . | / | / | /
Cc1ccc(Cl)cc1NC(=O)COC(=O)c1ccc(CN2CCCC2=O)cc1 | / | . | / | / | / | / | /
O=C(Nc1nc(-c2ccc(-c3ccccc3)cc2)cs1)C1CCCO1 (stereo not drawn) | . | . | . | 61 | 102 | . | .
Oc1ccc(/C=C/c2ccc3cccc(O)c3n2)cc1Br | . | . | . | / | / | / | /
c1ccc(-c2nc(N3CCOCC3)cc(N3CCOCC3)n2)cc1 | . | . | . | 67.2 | 91.7 | . | .
C[n+]1ccccc1/C=C/c1cc(Br)ccc1O | . | . | . | . | / | / | /
CCN1CCN(c2cc(C)c3cc(NC(=O)CCC(=O)Nc4ccc(OC)cc4OC)ccc3n2)CC1 | . | . | . | 89 | 94 | . | .
CCC(C)[C@H](NC(=O)C1(c2ccccc2)CCN(C(=O)OC(C)(C)C)CC1)C(=O)N[C@@H](C(=O)O)c1ccccc1 (stereo partly drawn) | . | . | . | . | / | / | /
Cc1cc(NC(=O)C2CCCCC2)n(-c2nc3ccccc3[nH]2)n1 | . | . | . | . | / | / | /
Cc1ccc(C(=O)CC2(O)C(=O)N(CCc3ccccc3)c3ccc(Br)cc32)o1 (stereo not drawn) | . | . | . | 53 | 83 | . | .
COc1ccc(-c2nn(-c3ccccc3)cc2/C=N/NC(N)=S)cc1OC | . | . | . | . | / | / | /
COc1ccc(C2(c3ccc(OC)cc3)NC(=O)N(CC(=O)Nc3ccc(C(=O)N(C)C)cc3)C2=O)cc1 | . | . | . | . | / | / | /
O=C(NCc1ccc(C(=O)O)cc1)OCc1ccccc1 | . | . | . | 63 | . | . | /
COc1ccc(NC(=O)Nc2ccc3c(c2)C(=O)N([C@H](C)CO)C[C@H](C)[C@@H](CN(C)S(=O)(=O)c2cccs2)O3)cc1 | / | . | / | / | / | / | /
CCCCNC(=O)C1CCN(C(=O)Nc2ccc(C)cc2)CC1 | . | . | . | 61.5 | 57.3 | . | /
COc1cc(NC(=O)C2CCCN2S(=O)(=O)c2ccc3c(c2)CC(C)N3C(C)=O)cc(OC)c1 (stereo not drawn) | . | . | . | . | / | / | /
Nc1nc(-c2ccccc2)c(N=Nc2ccccc2Cl)s1 | . | . | . | 104 | 114 | . | .
COc1ccc(C)cc1NC(=O)CCNS(=O)(=O)c1cccc(C(F)(F)F)c1 | . | . | . | 55 | 83 | . | .

From PubChem
